Screening results deposited in PubChem BioAssay by several laboratories.
Most compounds without a hit are left out; they make up all but 3.7% or so of the library.
m-calpain inh: blocks pig calpain II enzyme activity; purified calpain II, fluorogenic peptide substrate, 30 min; inhibition, % at 16 µM; 0.37% of 220,000 active;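 active = inhibition above about 50%, limit read from the data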
MDM2 E3 inh: inhibitors of human Mdm2 E3 ubiquitin ligase; Q00987; cell-based MDM2 ubiquitination luciferase reporter, 2 h; 0 = plate control, 100 = twice control, blank-subtracted; signal enhancement, % at 5 µM; 0.11% of 210,000 active;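 active = signal enhancement of 30% or more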;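 also: luminescence tracks abundance of the self-degrading MDM2-luciferase fusion protein; higher signal means inhibition of MDM2 E3 ligase activity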
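Material: Stable MDM2–luciferase fusion reporter cells | Amount: 2000 cells seeded into each well | Dosing: One concentration, 5 µM, with 0.2% DMSO | Incubation: 4 h cell settling then 2 h compound exposure, 37 °C | Measured by: Luciferase luminescence | Read-out basis: % enhancement relative to plate controls after blank subtraction | Benchmarks: Control and blank well means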
ROMK mod: modulates human ROMK potassium channel activity | Tet-inducible ROMK, thallium flux fluorescence; actives lie on both sides | B-score at 10 µM | 2% of 130,000 active | AID 1918 | P48048;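 active = signal ratio slope over the read window, or its plate-corrected B-score, at least 3 SD from the plate mean, either direction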;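 also: B-score of the F/F0 ratio slope over 7 to 12 s after thallium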
Cl transport mod: KCC2 (human) Cl- transport modulation; Q9H2X9; KCC2 cells, thallium flux FluoZin-2 fluorescence; B-score of Tl+ flux slope (higher = more flux/activation; lower = inhibition) at 10 µM; 2.2% of 190,000 active; AID 1456;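 active = thallium flux slope and its plate-corrected score both differing from the plate sample mean at a set confidence after two filtering rounds, in either direction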;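 also: slope of fluorescence scaled to starting intensity during 10 to 20 s after thallium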
Arbovirus inh: arbovirus infection inhibition. arbovirus infection cell-based antiviral screen. inhibition, % at 10 µM. 0.37% of 200,000 active; in the data active = inhibition above about 30%
PKD1 inh: PKD1 (human) kinase inhibition; Q15139; PKD1 kinase fluorescence polarization assay; inhibition, % (concentration not given with the values); 0.056% of 200,000 active; in the data active = inhibition above about 50%
Hits are given with their value.

`Cc1cc(C(=O)CSc2nnc(-c3cccs3)n2Cc2ccccc2)c(C)n1C` gave m-calpain inh inactive, MDM2 E3 inh inactive, ROMK mod inactive, Cl transport mod inactive, Arbovirus inh inactive and PKD1 inh inactive.
Screening O=C(NNC(=O)c1cc(-c2ccccc2)n(-c2ccccc2)n1)c1cccc([N+](=O)[O-])c1 returned m-calpain inh inactive, MDM2 E3 inh inactive, Cl transport mod 15, Arbovirus inh inactive and PKD1 inh inactive.
O=C(c1cc(-c2ccccc2O)on1)N1CCc2ccccc2C1 was read as m-calpain inh inactive, MDM2 E3 inh inactive, Cl transport mod inactive, Arbovirus inh 33 and PKD1 inh inactive.
Screening C=CCn1c(SC(C)C(N)=O)nc2sc(CC)cc2c1=O (stereo unspecified) returned m-calpain inh inactive, MDM2 E3 inh inactive, ROMK mod inactive, Cl transport mod inactive, Arbovirus inh 32 and PKD1 inh inactive.
Screening Cc1nn(-c2nnc(NCc3ccccc3)nn2)c(C)c1Br returned m-calpain inh inactive, MDM2 E3 inh 34, Cl transport mod inactive, Arbovirus inh inactive and PKD1 inh inactive.
For O=C(NC(=S)Nc1ncc(Br)cc1Br)c1cncc(Br)c1 the results were m-calpain inh inactive, MDM2 E3 inh inactive, ROMK mod inactive, Cl transport mod inactive, Arbovirus inh inactive and PKD1 inh inactive.
`Cc1ccc(CNC(=O)CCCCCNc2nc(=S)[nH]c3ccccc23)cc1` gave m-calpain inh 61, MDM2 E3 inh inactive, ROMK mod inactive, Cl transport mod inactive, Arbovirus inh inactive and PKD1 inh inactive.
O=C(NC1CCCCC1)Sc1ccc(Cl)cc1 was read as m-calpain inh inactive, MDM2 E3 inh inactive, ROMK mod -4.71, Arbovirus inh inactive and PKD1 inh inactive.
Screening CCc1ccc(C2CC(=O)N(c3ccc(F)cc3)C3=C2C(=O)OC3)cc1 (stereo unspecified) returned m-calpain inh inactive, MDM2 E3 inh inactive, ROMK mod inactive, Cl transport mod inactive, Arbovirus inh inactive and PKD1 inh inactive.
`COc1ccccc1OCC(=O)Nc1cc(S(=O)(=O)N2CCCCC2)ccc1N1CCCCC1` gave m-calpain inh inactive, MDM2 E3 inh 78, ROMK mod inactive, Cl transport mod inactive, Arbovirus inh inactive and PKD1 inh inactive.
`O=C(NNC(=O)c1c(F)cccc1F)c1sccc1-n1cccc1` gave m-calpain inh inactive, MDM2 E3 inh inactive, ROMK mod inactive, Cl transport mod inactive, Arbovirus inh inactive and PKD1 inh inactive.
For Nc1nc(SCC(=O)c2cc3ccccc3o2)n[nH]1 the results were m-calpain inh inactive, MDM2 E3 inh inactive, ROMK mod inactive, Cl transport mod inactive, Arbovirus inh inactive and PKD1 inh inactive.
For Cc1ccc(C(=O)NS(=O)(=O)c2ccc(N=NN(C)C)cc2)cc1 the results were m-calpain inh inactive, MDM2 E3 inh inactive, ROMK mod inactive, Cl transport mod inactive, Arbovirus inh inactive and PKD1 inh inactive.
Cc1nn(-c2ccc(F)cc2)c2sc(C(=O)N3CCCCCC3)cc12 was read as m-calpain inh 50.4, ROMK mod inactive, Cl transport mod inactive, Arbovirus inh inactive and PKD1 inh inactive.
`CC1=CC(C)(C)n2c(O)c(N=NC(N)=S)c3cccc1c32` gave m-calpain inh inactive, MDM2 E3 inh inactive, Cl transport mod 5.9, Arbovirus inh inactive and PKD1 inh inactive.
`COc1ccccc1C(=O)NC(CCSC)C(=O)OC(C)C(N)=O` (stereo unspecified) gave m-calpain inh inactive, MDM2 E3 inh inactive, ROMK mod inactive, Cl transport mod inactive, Arbovirus inh inactive and PKD1 inh inactive.
For Cc1ccc(C(=O)O)cc1N1C(=O)c2cccc3cc(Br)cc(c23)C1=O the results were m-calpain inh 66, MDM2 E3 inh inactive, Cl transport mod inactive, Arbovirus inh inactive and PKD1 inh inactive.
O=C(Cc1csc(Nc2nc(=S)[nH]c3ccccc23)n1)NCc1ccc(Cl)cc1 was read as m-calpain inh inactive, MDM2 E3 inh inactive, Cl transport mod 5.9, Arbovirus inh inactive and PKD1 inh inactive.
COc1ccccc1-n1nnnc1SCc1cc2c(cc1Br)OCO2 was read as m-calpain inh 50, MDM2 E3 inh inactive, Arbovirus inh inactive and PKD1 inh inactive.
For O=S(=O)(O)C1CCNCC1 the results were m-calpain inh inactive, Cl transport mod inactive, Arbovirus inh inactive and PKD1 inh inactive.
